Test results reported in ChEMBL document CHEMBL1140055, “Mixed-lineage kinase 1 and mixed-lineage kinase 3 subtype-selective dihydronaphthyl[3,4-a]pyrrolo[3,4-c]carbazole-5-ones: optimization, mixed-lineage kinase 1 crystallography, and oral in vivo activity in 1-methyl-4-phenyltetrahydropyridine models” (J Med Chem, 2008).
The source made the active and inactive calls. The rule behind the calls is not given here.

Tests used:
[1] = target: T1, Mitogen-activated protein kinase kinase kinase 9 (Homo sapiens, UniProt P80192); test: Inhibition of GST-fused human MLK1 at 1 uM
Summary of the method: (§1)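 Baculovirus-expressed GST fusions of human MLK1 or MLK3 kinase domain (50 ng MLK1, 100 ng MLK3), myelin basic protein substrate at 500 µg/mL.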
Target sequence in this assay (P80192 whole entry, looked up, the tested form may be a part): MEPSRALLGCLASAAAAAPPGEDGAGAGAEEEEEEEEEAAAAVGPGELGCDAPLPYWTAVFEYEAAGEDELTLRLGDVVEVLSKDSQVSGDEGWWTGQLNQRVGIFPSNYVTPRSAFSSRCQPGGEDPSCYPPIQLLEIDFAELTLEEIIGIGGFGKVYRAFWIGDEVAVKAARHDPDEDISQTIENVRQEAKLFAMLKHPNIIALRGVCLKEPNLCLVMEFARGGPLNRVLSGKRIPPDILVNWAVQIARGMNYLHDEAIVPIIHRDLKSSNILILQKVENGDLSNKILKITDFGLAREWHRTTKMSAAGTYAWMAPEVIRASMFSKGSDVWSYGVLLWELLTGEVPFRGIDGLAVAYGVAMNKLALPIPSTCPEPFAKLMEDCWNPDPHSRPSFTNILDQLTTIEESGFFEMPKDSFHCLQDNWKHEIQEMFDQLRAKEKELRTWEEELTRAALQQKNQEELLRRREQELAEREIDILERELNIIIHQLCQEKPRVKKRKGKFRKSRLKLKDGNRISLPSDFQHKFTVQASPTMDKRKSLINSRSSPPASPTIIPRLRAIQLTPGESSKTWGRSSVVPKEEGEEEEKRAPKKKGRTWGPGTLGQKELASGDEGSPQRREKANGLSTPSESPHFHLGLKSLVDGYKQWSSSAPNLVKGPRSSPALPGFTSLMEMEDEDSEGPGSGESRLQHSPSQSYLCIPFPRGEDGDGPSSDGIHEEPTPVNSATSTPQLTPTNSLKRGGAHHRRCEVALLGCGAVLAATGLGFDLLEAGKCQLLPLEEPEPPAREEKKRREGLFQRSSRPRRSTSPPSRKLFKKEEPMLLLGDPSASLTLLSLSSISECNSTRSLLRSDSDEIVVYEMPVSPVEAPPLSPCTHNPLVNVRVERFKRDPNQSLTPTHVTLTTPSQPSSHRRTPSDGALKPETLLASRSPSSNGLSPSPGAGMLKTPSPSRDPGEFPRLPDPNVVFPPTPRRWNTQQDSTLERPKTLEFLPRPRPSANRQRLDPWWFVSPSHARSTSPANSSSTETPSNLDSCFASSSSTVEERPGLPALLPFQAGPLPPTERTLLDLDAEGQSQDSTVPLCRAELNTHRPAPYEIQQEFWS

[2] = target: T2, Mitogen-activated protein kinase kinase kinase 11 (Homo sapiens, UniProt Q16584); test: Inhibition of GST-fused human MLK3 at 1 uM; summary of the method: as §1
Target sequence in this assay (Q16584 whole entry, looked up, the tested form may be a part): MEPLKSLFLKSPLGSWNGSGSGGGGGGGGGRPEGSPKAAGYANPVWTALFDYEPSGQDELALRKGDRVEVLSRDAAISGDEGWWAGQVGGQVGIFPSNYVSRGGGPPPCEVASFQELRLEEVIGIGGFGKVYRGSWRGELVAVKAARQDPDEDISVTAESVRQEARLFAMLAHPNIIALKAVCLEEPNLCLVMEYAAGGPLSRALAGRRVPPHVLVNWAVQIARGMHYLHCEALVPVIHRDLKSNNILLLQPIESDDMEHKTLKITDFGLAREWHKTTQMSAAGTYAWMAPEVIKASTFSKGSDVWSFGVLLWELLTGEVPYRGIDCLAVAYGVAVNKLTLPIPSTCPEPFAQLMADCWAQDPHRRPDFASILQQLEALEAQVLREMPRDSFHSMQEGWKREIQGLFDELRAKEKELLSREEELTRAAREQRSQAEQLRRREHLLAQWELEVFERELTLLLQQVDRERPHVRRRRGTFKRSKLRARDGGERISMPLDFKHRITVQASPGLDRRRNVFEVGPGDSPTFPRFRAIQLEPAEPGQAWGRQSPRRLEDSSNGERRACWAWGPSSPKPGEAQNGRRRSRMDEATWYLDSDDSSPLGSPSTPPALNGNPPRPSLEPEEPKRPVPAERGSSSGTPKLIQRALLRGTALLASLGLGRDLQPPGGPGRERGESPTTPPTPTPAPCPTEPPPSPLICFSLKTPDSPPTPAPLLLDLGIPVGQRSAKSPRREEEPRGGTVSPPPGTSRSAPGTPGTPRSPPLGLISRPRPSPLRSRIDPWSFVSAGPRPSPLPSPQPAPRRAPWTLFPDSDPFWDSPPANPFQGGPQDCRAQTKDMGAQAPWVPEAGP

[3] = target: T1, Mitogen-activated protein kinase kinase kinase 9; test: Inhibition of GST-fused human MLK1
Summary of the method: (§2)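 GST fusions of human MLK kinase domains from baculovirus (50 ng MLK1_KD, 150 ng MLK2_KD/LZ, 100 ng MLK3_KD), substrate 500 µg/mL myelin basic protein. Buffer 20 mM Hepes pH 7.2, 5 mM EGTA, 15 mM MgCl2, 1 mM DTT, 25 mM β-glycerophosphate, 0.1% BSA, 2% DMSO.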
Target sequence in this assay (P80192 whole entry, the tested form may be a part): as the sequence (P80192 whole entry, looked up, the tested form may be a part) above

[4] = target: T2, Mitogen-activated protein kinase kinase kinase 11; test: Inhibition of GST-fused human MLK3; summary of the method: as §2
Target sequence in this assay (Q16584 whole entry, the tested form may be a part): as the sequence (Q16584 whole entry, looked up, the tested form may be a part) above

[5] = target: T1, Mitogen-activated protein kinase kinase kinase 9; test: Inhibition of GST-fused human MLK1 expressed in CHO cells assessed as MKK4 phosphorylation; format: cell-based
Summary of the method: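 CHO cells transfected with MLK1 plus dominant-negative MKK4 cDNA; phospho-MKK4 quantified by ELISA; IC50 derived.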
Target sequence in this assay (P80192 whole entry, the tested form may be a part): as the sequence (P80192 whole entry, looked up, the tested form may be a part) above

[6] = Half life in Sprague-Dawley rat at 2 mg/kg, iv; format: ADME, organism-based; set-up: dose 2 mg/kg, route intravenous; details: in vivo
Summary of the method: (§3)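 Rat PK: iv dose into lateral tail vein in 3% DMSO/30% solutol/67% PBS; oral gavage in 50% Tween 80/40% propylene carbonate/10% propylene glycol, rats fasted overnight before oral dosing. Serial tail-vein blood at seven times over 6 h into heparinized tubes. Plasma protein-precipitated with acetonitrile, analysed with internal standard by LC-MS/MS. Bioavailability from iv versus po AUCs.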

[7] = system: Mus musculus; test: Inhibition of MPTP-induced increase in pMKK4 levels in mouse at 6.7 mg/kg, po administered 2 hrs before MPTP challenge followed by 40 mg/kg, sc 2 hrs after MPTP challenge; format: functional
Summary of the method: (§4)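 Mice dosed orally at 6.7 mg/kg 2 h before and 2 h after MPTP (40 mg/kg sc). Substantia nigra dissected 2 h after second dose; pMKK4 measured by immunoblot against treated and control groups. Plasma drug levels taken 2 h after dosing (4 h post-MPTP).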

[8] = target: Cyclin-dependent kinase; test: Inhibition of human CDK expressed in baculovirus insect cell system
[9] = Plasma concentration in mouse at 6.7 mg/kg, po administered 2 hrs before MPTP challenge followed by 40 mg/kg, sc 2 hrs after MPTP challenge; format: ADME, organism-based; details: other: po followed by sc; summary of the method: as §4
[10] = target: Vascular endothelial growth factor receptor 2 (Homo sapiens, UniProt P35968); test: Inhibition of human VEGFR2 expressed in baculovirus insect cell system
[11] = system: Mus musculus; test: Neuroprotective activity against MPTP-induced loss of substantia nigra dopamine cell bodies in mouse at 2 mg/kg, po administered once daily; format: functional, organism-based; set-up: dose 2 mg/kg
Summary of the method: (§5)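 Mouse MPTP neurotoxicity: low dose 20 mg/kg sc, assessing striatal DA terminals by GBR-12935 binding; high dose 40 mg/kg sc, assessing striatal DA markers and substantia nigra cell bodies by TH immunoreactivity. Test compounds given orally, q.d. or b.i.d.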

[12] = target: Serine/threonine-protein kinase Chk1/2 (Homo sapiens, UniProt O96017+O14757); test: Inhibition of human CHK1/2 expressed in baculovirus insect cell system
[13] = Metabolic stability in rat liver S9 fraction after 2 hrs in presence of NADPH; format: ADME, subcellular; details: read-out: Stability
Summary of the method: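 Incubated 2 h in rat liver S9 preparation with NADPH; percent parent remaining reported.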

[14] = target: Platelet-derived growth factor receptor beta (Homo sapiens, UniProt P09619); test: Inhibition of human PDGFRbeta expressed in baculovirus insect cell system
[15] = Half life in Sprague-Dawley rat at 4 mg/kg, po; format: ADME, organism-based; set-up: dose 4 mg/kg, route oral; details: in vivo
[16] = Volume of distribution in Sprague-Dawley rat at 2 mg/kg, iv; format: ADME, organism-based; set-up: dose 2 mg/kg, route intravenous; details: in vivo; summary of the method: as §3
[17] = target: Tyrosine-protein kinase Fyn (Homo sapiens, UniProt P06241); test: Inhibition of human Fyn kinase expressed in baculovirus insect cell system
[18] = target: Vascular endothelial growth factor receptor 3 (Homo sapiens, UniProt P35916); test: Inhibition of human VEGFR3 expressed in baculovirus insect cell system
[19] = target: Protein kinase C (PKC); test: Inhibition of human PKC expressed in baculovirus insect cell system
[20] = target: T3, Dual specificity mitogen-activated protein kinase kinase 4 (Homo sapiens, UniProt P45985); test: Inhibition of human MKK4/7 expressed in baculovirus insect cell system
T3 sequence (P45985 whole entry): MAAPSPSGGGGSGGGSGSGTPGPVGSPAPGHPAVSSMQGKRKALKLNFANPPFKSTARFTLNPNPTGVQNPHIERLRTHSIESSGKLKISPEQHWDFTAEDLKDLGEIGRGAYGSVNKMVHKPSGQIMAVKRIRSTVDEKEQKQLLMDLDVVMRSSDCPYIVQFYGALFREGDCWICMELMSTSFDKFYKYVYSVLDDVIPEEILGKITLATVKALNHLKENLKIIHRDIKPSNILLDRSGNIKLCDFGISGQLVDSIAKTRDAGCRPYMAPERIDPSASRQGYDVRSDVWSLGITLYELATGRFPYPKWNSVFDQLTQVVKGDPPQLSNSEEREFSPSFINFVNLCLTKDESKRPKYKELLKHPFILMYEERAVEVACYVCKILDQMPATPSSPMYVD

[21] = Inhibition of human IRK expressed in baculovirus insect cell system
[22] = Clearance in Sprague-Dawley rat at 2 mg/kg, iv; format: ADME, organism-based; set-up: dose 2 mg/kg, route intravenous; details: in vivo; summary of the method: as §3
[23] = system: SH-SY5Y; test: Neuroprotective activity against human SH-SY5Y cells assessed as inhibition of MPP+-induced cell death; format: functional, cell-based
[24] = target: Fibroblast growth factor receptor 1 (Homo sapiens, UniProt P11362); test: Inhibition of human FGFR1 expressed in baculovirus insect cell system
[25] = target: Tyrosine-protein kinase Lck (Homo sapiens, UniProt P06239); test: Inhibition of human Lck expressed in baculovirus insect cell system
[26] = target: High affinity nerve growth factor receptor (Homo sapiens, UniProt P04629); test: Inhibition of human TrkA expressed in baculovirus insect cell system
[27] = Cmax in Sprague-Dawley rat at 4 mg/kg, po; format: ADME, organism-based; set-up: dose 4 mg/kg, route oral; details: in vivo
[28] = target: Vascular endothelial growth factor receptor 1 (Homo sapiens, UniProt P17948); test: Inhibition of human VEGFR1 expressed in baculovirus insect cell system
[29] = target: Mitogen-activated protein kinase kinase kinase 10 (Homo sapiens, UniProt Q02779); test: Inhibition of human MLK2 expressed in baculovirus insect cell system
Summary of the method: as §2, with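 “DMSO. […] 15 min at 37 °C, TCA precipitation, scintillation counting. IC50 by variable-slope sigmoidal fit, average of duplicates within 20%.” for “DMSO.”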

[30] = Oral bioavailability in Sprague-Dawley rat at 4 mg/kg; format: ADME, organism-based; details: in vivo; summary of the method: as §3
[31] = target: c-Jun N-terminal kinase, JNK (Homo sapiens, UniProt P45983+P53779+P45984); test: Inhibition of human JNK expressed in baculovirus insect cell system
[32] = target: Mitogen-activated protein kinase 14 (Homo sapiens, UniProt Q16539); test: Inhibition of human P38alpha expressed in baculovirus insect cell system
[33] = AUC in Sprague-Dawley rat at 2 mg/kg, iv; format: ADME, organism-based; set-up: dose 2 mg/kg, route intravenous; details: plasma
Summary of the method: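 Single intravenous dose into the lateral tail vein in 3% DMSO, 30% solutol and 67% phosphate-buffered saline. Serial heparinized blood samples were taken from the lateral tail vein at seven times over 6 h. Plasma was separated by centrifugation, deproteinized with acetonitrile and analysed for drug against an internal standard by LC-MS/MS.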

[34] = AUC in Sprague-Dawley rat at 4 mg/kg, po; format: ADME, organism-based; set-up: dose 4 mg/kg, route oral; details: plasma
Summary of the method: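 Rats were fasted overnight, then dosed by oral gavage in 50% Tween 80, 40% propylene carbonate and 10% propylene glycol. Serial heparinized blood samples were taken from the lateral tail vein at seven times over 6 h. Plasma was deproteinized with acetonitrile and analysed for drug against an internal standard by LC-MS/MS.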

[35] = system: Mus musculus; test: Neuroprotective activity against MPTP-induced loss of striatal dopamine markers in mouse at 2 mg/kg, po administered once daily; format: functional, organism-based; set-up: dose 2 mg/kg; summary of the method: as §5

High affinity nerve growth factor receptor, sequence (P04629 whole entry): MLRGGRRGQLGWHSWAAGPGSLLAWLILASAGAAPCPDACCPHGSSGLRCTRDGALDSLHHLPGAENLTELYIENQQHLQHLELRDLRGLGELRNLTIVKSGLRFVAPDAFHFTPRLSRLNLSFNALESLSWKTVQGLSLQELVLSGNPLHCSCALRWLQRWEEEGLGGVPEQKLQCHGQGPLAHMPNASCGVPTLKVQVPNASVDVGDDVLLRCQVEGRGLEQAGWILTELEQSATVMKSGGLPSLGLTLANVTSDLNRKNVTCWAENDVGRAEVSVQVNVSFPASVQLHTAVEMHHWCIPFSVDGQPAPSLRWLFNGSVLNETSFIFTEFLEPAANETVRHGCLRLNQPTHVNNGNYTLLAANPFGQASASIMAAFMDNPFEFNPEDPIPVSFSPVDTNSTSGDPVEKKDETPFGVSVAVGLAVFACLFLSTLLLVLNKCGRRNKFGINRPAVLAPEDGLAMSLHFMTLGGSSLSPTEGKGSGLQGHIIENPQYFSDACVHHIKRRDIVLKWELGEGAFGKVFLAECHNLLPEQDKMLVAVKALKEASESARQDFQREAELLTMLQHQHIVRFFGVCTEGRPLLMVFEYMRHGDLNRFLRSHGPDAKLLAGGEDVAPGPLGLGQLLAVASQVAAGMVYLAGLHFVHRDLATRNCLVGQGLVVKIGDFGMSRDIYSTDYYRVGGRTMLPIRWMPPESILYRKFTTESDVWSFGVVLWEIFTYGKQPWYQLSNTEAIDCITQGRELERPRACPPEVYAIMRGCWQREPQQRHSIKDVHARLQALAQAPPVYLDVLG
Mitogen-activated protein kinase 14, sequence (Q16539 whole entry): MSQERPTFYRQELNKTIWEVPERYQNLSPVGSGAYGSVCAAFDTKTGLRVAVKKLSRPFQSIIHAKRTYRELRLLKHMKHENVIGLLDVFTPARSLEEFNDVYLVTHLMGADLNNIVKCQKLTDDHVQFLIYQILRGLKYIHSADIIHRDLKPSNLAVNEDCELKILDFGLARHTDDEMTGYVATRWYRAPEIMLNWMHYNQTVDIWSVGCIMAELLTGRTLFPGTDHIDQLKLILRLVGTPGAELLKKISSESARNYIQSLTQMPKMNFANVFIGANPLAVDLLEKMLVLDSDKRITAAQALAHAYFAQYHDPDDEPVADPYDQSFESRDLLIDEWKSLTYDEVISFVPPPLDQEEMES

`O=C1NCc2c1c1c(c3[nH]c4ccccc4c23)CCc2cc(O)ccc2-1` gave an inhibition [1] of 9% and an inhibition [2] of 0%.
`O=C1NCc2c1c1c(c3c2c2ccccc2n3CCO)CCc2cc(OCCOCc3ccccc3)ccc2-1` gave an inhibition [1] of 9% and an inhibition [2] of 0%.
Compound `O=C1NCc2c1c1c(c3c2c2ccccc2n3CCO)CCc2cc(OCC3CC3)ccc2-1` has an inhibition [1] of 30% and an inhibition [2] of 32%.
With `COCCOc1ccc2c(c1)CCc1c-2c2c(c3c4ccccc4n(CCO)c13)CNC2=O` the inhibition [1] was 52% and the inhibition [2] was 40%.
`COc1ccc2c(c1)CCc1c-2c2c(c3c1[nH]c1ccccc13)CNC2=O` gave an IC50 [3] of 188 nM and an IC50 [4] of 274 nM.
Compound `O=C1NCc2c1c1c(c3c2c2ccccc2n3CCO)CCc2cc(OC3CCCC3)ccc2-1` has an IC50 [5] of 345 nM, an IC50 [3] of 49 nM and an inhibition [2] of 32%.
For `COc1ccc2c(c1)CCc1c-2c2c(c3c4ccccc4n(CCO)c13)CNC2=O`, the half-life [6] was 0.6 h, the “inhibition (INH)” value [7] was 68% and the IC50 [8] was greater than 10000 nM. It also gave a concentration at 2 h [9] of 250 nM, an IC50 [10] of 4720 nM and an IC50 [5] of 127 nM. The IC50 [3] was 103 nM, the Activity [11] was “Active” and the IC50 [12] was greater than 10000 nM. The remaining at 2 h [13] was 44%, the IC50 [14] was greater than 10000 nM and the half-life [15] was 1.4 h. For the same compound, the Vd [16] was 0.9 L/kg, the IC50 [17] was 3400 nM and the IC50 [18] was greater than 10000 nM. For the same compound, the IC50 [19] was greater than 10000 nM, the IC50 [20] was greater than 3000 nM and the IC50 [21] was greater than 10000 nM. For the same compound, the clearance [22] was 19 mL/min/kg, the IC50 [23] was 32 nM and the IC50 [24] was greater than 10000 nM. The IC50 [25] was 6400 nM, the IC50 [26] was 1270 nM and the IC50 [4] was 55 nM. For the same compound, the Cmax [27] was 572 ng/mL, the IC50 [28] was greater than 10000 nM and the IC50 [29] was 1580 nM. The bioavailability [30] was 57%, the IC50 [31] was greater than 30000 nM and the IC50 [32] was greater than 10000 nM. The AUC [33] was 1730 ng·h/mL, the AUC [34] was 1990 ng·h/mL and the Activity [35] was “Active”.
Work on `O=C1NCc2c1c1c(c3c2c2ccccc2n3CCO)CCc2cc(O)ccc2-1` yielded an inhibition [1] of 32% and an inhibition [2] of 30%.
Work on `COc1ccc2c(c1)CCc1c-2c2c(c3c4ccccc4n(CCCO)c13)CNC2=O` yielded an IC50 [3] of 101 nM and an IC50 [4] of 87 nM.
